Data taken from ChEMBL document CHEMBL3632567, “Selective Allosteric Antagonists for the G Protein-Coupled Receptor GPRC6A Based on the 2-Phenylindole Privileged Structure Scaffold” (J Med Chem, 2015).

What was measured:
[1] = biological target: T1, Extracellular calcium-sensing receptor (Rattus norvegicus, UniProt P48442); assay: Antagonist activity at rat CaSR expressed in HEK293 cells assessed as inhibition of Ca2+-induced inositol monophosphate accumulation after 30 min by FRET assay
T1 sequence (P48442 whole entry): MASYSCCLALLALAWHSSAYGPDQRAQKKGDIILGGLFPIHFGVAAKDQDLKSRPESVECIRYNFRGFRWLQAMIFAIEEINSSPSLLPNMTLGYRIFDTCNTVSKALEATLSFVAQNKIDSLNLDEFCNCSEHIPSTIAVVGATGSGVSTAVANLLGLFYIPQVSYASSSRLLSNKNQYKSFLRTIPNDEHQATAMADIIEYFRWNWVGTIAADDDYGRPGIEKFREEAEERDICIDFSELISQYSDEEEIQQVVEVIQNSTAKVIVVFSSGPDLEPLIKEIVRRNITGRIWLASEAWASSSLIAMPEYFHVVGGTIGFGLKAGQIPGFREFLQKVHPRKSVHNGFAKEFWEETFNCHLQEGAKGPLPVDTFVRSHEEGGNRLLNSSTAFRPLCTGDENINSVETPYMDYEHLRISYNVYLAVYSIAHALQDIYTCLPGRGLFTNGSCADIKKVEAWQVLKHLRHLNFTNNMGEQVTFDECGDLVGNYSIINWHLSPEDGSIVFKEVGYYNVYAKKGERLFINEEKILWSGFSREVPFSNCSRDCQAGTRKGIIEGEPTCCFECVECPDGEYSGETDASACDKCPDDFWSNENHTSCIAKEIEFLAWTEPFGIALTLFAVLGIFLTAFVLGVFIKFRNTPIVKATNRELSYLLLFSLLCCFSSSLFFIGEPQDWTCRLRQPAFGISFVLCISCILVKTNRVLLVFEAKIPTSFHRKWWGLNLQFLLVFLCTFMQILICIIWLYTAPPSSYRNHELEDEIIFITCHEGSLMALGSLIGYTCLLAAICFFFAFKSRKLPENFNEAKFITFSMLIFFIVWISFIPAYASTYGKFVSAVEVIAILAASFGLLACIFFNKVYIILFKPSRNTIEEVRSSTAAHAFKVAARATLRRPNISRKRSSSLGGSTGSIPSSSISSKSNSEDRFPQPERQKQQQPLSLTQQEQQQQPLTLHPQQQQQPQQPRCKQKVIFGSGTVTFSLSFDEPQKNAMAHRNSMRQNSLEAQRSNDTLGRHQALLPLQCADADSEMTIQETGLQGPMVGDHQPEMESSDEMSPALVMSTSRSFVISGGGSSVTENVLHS

[2] = biological target: T2, G-protein coupled receptor family C group 6 member A (Mus musculus, UniProt Q8K4Z6); assay: Antagonist activity at mouse GPRC6A receptor expressed in HEK293 cells assessed as inhibition of L-ornithine-induced inositol monophosphate accumulation after 1 hr by FRET assay; type: functional, cell-based
T2 sequence (Q8K4Z6 whole entry): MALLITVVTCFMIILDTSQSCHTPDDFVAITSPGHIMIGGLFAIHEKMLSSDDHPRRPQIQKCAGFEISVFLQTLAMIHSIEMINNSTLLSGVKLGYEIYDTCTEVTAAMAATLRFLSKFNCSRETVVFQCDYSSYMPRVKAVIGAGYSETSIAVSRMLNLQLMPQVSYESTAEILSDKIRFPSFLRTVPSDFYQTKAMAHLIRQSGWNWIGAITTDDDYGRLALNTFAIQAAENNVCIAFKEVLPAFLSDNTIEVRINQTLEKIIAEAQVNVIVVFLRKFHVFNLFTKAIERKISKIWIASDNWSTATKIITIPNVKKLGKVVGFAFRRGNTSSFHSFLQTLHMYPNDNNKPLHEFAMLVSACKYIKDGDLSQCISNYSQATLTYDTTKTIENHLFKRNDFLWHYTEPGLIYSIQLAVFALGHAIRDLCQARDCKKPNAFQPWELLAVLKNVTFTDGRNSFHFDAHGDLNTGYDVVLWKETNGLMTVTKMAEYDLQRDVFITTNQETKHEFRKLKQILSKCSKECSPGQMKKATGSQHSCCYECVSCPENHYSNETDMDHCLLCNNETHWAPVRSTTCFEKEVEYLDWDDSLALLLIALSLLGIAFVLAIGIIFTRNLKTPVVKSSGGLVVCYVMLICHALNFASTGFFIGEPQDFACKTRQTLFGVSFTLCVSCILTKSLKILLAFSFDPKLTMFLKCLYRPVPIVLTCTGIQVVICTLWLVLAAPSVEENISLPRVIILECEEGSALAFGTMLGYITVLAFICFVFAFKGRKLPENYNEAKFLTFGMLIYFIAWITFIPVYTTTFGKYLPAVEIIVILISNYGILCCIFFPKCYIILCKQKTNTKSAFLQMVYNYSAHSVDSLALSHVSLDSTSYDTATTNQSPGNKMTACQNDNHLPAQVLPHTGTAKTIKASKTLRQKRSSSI
Summary of the method: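 HEK-293T cells transiently co-transfected (Lipofectamine 2000, 48 h before assay) with mouse GPRC6A and Gq(G66D), 1:1, 12,500 cells/well on poly-D-lysine. Cells washed twice in HBSS/HEPES/BSA pH 7.4, then 1 h at 37 °C with compounds (up to 400 µM, 2% DMSO final) plus 500 µM L-ornithine in LiCl Ligand Buffer. IP1 read by HTRF; curves triplicate, ≥3 experiments; relative potency = IC50(reference)/IC50 × 100.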

[3] = biological target: T3, 5-hydroxytryptamine receptor 2C (Homo sapiens, UniProt P28335); assay: Antagonist activity at human 5HT2C receptor expressed in HEK293 cells assessed as inhibition of serotonin-induced inositol monophosphate accumulation after 1 hr by FRET assay; type: functional, cell-based
T3 sequence (P28335 whole entry): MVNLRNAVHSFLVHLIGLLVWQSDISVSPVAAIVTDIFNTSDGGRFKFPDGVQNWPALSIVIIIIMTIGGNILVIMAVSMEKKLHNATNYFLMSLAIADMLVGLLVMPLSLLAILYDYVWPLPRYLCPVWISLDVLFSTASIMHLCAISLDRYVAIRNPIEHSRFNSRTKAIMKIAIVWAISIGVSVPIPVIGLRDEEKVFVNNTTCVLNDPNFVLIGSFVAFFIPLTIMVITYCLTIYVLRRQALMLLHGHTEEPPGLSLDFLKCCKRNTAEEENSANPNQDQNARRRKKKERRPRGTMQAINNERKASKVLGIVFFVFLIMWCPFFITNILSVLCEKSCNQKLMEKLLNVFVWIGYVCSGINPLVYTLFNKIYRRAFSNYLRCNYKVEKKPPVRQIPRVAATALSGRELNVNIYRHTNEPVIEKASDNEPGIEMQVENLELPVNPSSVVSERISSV
Summary of the method: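 HEK-293T cells transiently transfected with human 5-HT2C (0.25 µg DNA/well), seeded 12,500/well 48 h before assay. After two HBSS/HEPES/BSA pH 7.4 washes, compounds in 2% DMSO final with 1 µM serotonin in Ligand Buffer (1 mM CaCl2, 1 mM MgCl2, LiCl, pH 7.4) applied 1 h at 37 °C. Lysate IP1 measured by HTRF (665/615 nm ratio vs standard); pIC50 by nonlinear regression, triplicate, ≥3 experiments.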

[4] = biological target: Muscarinic acetylcholine receptor M3 (Homo sapiens, UniProt P20309); assay: Antagonist activity at human muscarinic M3 receptor expressed in HEK293 cells assessed as inhibition of carbachol-induced inositol monophosphate accumulation after 1 hr by FRET assay; type: functional, cell-based
Chain of Muscarinic acetylcholine receptor M3 (P20309 whole entry): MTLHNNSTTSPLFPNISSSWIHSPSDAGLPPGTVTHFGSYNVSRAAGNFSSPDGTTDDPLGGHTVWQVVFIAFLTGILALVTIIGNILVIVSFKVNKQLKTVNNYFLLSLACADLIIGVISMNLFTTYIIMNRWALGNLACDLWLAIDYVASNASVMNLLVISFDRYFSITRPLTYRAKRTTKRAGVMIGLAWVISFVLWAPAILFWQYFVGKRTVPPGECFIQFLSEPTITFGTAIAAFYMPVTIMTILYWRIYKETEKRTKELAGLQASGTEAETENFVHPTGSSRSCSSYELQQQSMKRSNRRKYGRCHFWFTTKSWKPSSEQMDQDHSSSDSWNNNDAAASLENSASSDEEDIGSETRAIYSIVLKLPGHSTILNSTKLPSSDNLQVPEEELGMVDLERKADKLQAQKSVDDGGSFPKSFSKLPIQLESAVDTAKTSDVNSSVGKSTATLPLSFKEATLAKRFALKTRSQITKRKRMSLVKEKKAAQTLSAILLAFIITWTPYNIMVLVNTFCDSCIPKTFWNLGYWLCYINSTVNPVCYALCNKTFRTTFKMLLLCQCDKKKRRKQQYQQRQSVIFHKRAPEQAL
Summary of the method: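 HEK-293T cells transfected with empty pCIneo to use their native human M3 receptors, 12,500/well, assayed 48 h later. After two HBSS/HEPES/BSA pH 7.4 washes, cells were stimulated 1 h at 37 °C with 1 mM carbachol plus compounds (2% DMSO final) in LiCl-containing Ligand Buffer. IP1 quantified by HTRF against standard; triplicate curves, at least three experiments.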

[5] = biological target: Metabotropic glutamate receptor 5 (Rattus norvegicus, UniProt P31424); assay: Antagonist activity at rat mGluR5 expressed in CHO cells assessed as inhibition of L-glutamate-induced inositol monophosphate accumulation after 1 hr by FRET assay; type: functional, cell-based
Chain of Metabotropic glutamate receptor 5 (P31424 whole entry): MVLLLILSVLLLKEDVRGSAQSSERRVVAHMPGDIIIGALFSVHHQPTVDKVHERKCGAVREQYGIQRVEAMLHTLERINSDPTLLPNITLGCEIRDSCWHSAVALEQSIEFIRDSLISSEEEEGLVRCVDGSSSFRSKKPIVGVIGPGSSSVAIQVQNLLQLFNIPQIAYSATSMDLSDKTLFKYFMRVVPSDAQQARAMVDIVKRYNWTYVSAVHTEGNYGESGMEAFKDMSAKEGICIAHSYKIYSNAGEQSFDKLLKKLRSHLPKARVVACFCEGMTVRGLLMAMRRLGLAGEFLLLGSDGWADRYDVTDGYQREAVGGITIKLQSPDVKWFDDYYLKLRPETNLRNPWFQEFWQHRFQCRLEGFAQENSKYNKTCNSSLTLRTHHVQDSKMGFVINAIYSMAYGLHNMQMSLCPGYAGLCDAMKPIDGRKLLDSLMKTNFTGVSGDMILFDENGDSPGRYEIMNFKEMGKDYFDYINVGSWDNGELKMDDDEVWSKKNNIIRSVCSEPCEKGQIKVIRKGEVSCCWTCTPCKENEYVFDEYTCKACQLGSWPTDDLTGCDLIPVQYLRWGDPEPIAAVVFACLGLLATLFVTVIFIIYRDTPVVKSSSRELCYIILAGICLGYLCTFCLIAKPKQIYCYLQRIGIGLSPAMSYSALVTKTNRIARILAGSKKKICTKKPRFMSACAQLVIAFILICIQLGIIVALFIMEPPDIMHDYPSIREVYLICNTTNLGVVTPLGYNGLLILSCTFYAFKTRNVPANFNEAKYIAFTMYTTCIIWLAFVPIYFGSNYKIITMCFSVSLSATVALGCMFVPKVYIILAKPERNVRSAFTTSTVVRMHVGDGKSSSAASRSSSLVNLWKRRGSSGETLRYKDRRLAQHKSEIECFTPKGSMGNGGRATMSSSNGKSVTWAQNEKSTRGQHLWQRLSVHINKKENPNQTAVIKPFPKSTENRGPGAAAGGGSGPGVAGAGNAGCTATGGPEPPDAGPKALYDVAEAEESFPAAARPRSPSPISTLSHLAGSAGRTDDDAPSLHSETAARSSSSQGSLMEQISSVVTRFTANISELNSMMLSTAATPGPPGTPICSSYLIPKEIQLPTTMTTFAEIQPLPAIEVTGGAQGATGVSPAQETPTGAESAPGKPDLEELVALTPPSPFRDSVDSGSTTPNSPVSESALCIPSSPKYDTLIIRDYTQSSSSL
Summary of the method: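 CHO cells stably expressing rat mGluR5, kept in DMEM with 10% dialyzed FBS and 1% L-proline, 37 °C, 5% CO2. After two washes in HBSS/HEPES/BSA pH 7.4, cells were stimulated 1 h at 37 °C with 100 µM L-glutamate and compounds (2% DMSO final) in LiCl Ligand Buffer. IP1 accumulation by HTRF; triplicate curves, ≥3 experiments.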

[6] = biological target: T4, G-protein coupled receptor family C group 6 member A (Mus musculus) (UniProt Q8K4Z6); assay: Relative antagonist potency at mouse GPRC6A receptor expressed in HEK293 cells assessed as L-ornithine-induced inositol monophosphate accumulation after 1 hr by FRET assay relative to 2-[methyl-(2-morpholino-2-oxo-ethyl)amino]-1-(2-phenyl-1H-indol-3-yl)ethanone
T4 sequence (whole entry): T2 sequence (Q8K4Z6 whole entry)

SMILES | IC50 [1] | IC50 [2] | IC50 [3] | IC50 [4] | IC50 [5] | Relative potency [6]
O=C(CNCC(=O)N1CCOCC1)c1c(-c2ccccc2)[nH]c2ccccc12 | – | 256 µM | – | – | – | 9
CN(CC(=O)c1c(CO)[nH]c2ccccc12)CC(=O)N1CCOCC1 | – | > 400 µM | – | – | – | < 6
CN(CCc1c(-c2ccccc2)[nH]c2ccccc12)CC(=O)N1CCOCC1 | – | 132 µM | – | – | – | 17
CN(CC(=O)N1CCOCC1)C(=O)c1c(-c2ccccc2)[nH]c2ccccc12 | – | > 400 µM | – | – | – | < 6
CN(CC(=O)c1c(-c2ccco2)[nH]c2ccccc12)CC(=O)N1CCOCC1 | – | 248 µM | – | – | – | 9
CN(CC(=O)c1c(-c2ccccc2)[nH]c2ccc(CC(=O)N(C)C)cc12)CC(=O)N1CCOCC1 | – | > 400 µM | – | – | – | < 6
COc1ccc2[nH]c(-c3ccccc3)c(C(=O)CN(C)CC(=O)N3CCOCC3)c2c1 | – | 66.1 µM | – | – | – | 33
CN(CC(=O)c1c[nH]c2ccccc12)CC(=O)N1CCOCC1 | – | > 400 µM | – | – | – | < 6
CN(CC(=O)N1CCOCC1)CC(O)c1c(-c2ccccc2)[nH]c2ccccc12 (centres undefined) | – | > 400 µM | – | – | – | < 6

These reach a lower IC50 [2]. Values come first.

IC50 [1] | IC50 [2] | IC50 [3] | IC50 [4] | IC50 [5] | Relative potency [6] | SMILES
– | 57.3 µM | – | – | – | 38 | CN(CC(=O)c1c(-c2ccccc2)[nH]c2ccccc12)CC(=O)N1CCCC1
– | 39.8 µM | – | – | – | 55 | CN(CC(=O)c1c(-c2ccccc2)[nH]c2ccc(F)cc12)CC(=O)N1CCOCC1
316 µM | 21.9 µM | 214 µM | 27.5 µM | 224 µM | – | CN(CC(=O)c1c(-c2ccccc2)[nH]c2ccccc12)CC(=O)N1CCOCC1
– | 21.3 µM | – | – | – | 103 | CN(CC(=O)c1c(-c2ccc(F)cc2)[nH]c2ccccc12)CC(=O)N1CCOCC1
56.2 µM | 9.33 µM | 51.3 µM | 4.17 µM | 41.7 µM | – | COc1ccc(-c2[nH]c3ccccc3c2C(=O)CN(C)CC(=O)N2CCOCC2)cc1
347 µM | 6.17 µM | 269 µM | 58 µM | 269 µM | – | CN(CCN1CCOCC1)CC(=O)c1c(-c2ccccc2)[nH]c2ccccc12
240 µM | 5.5 µM | 209 µM | 51.3 µM | 263 µM | – | O=C(CN1CCCC(C(=O)N2CCOCC2)C1)c1c(-c2ccccc2)[nH]c2ccccc12 (centres undefined)
